Measured values as given in ChEMBL document CHEMBL1155695, “Prenylated benzoic acid derivatives from Ferula kuhistanica” (2000).
The source made the active and inactive calls. The rule behind the calls is not given here.

Tests used:
Type in all cases: functional
[1] = species on record: Homo sapiens; test: Immunosuppressive activity against human peripheral mononuclear cells assessed as inhibition of LPS-stimulated IL4 production at 10 ug/mL
Method in brief: (§1)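 Whole blood from healthy human volunteers was used as the cell source for the immunosuppression screen. Other details follow a previously published method.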

[2] = species on record: Homo sapiens; test: Immunosuppressive activity against human peripheral mononuclear cells assessed as inhibition of LPS-stimulated IFN-gamma production at 10 ug/mL; method in brief: as §1
[3] = species on record: Homo sapiens; test: Immunosuppressive activity against human peripheral mononuclear cells assessed as inhibition of LPS-stimulated IL2 production at 10 ug/mL; method in brief: as §1
[4] = Immunosuppressive activity against human peripheral mononuclear cells assessed as inhibition of LPS-stimulated IL2 production at 3 ug/mL; method in brief: as §1
[5] = Immunosuppressive activity against human peripheral mononuclear cells assessed as inhibition of LPS-stimulated IL4 production at 3 ug/mL; method in brief: as §1
[6] = Immunosuppressive activity against human peripheral mononuclear cells assessed as inhibition of LPS-stimulated IFN-gamma production at 3 ug/mL; method in brief: as §1
[7] = Immunosuppressive activity against human peripheral mononuclear cells assessed as inhibition of LPS-stimulated IL2 production at 0.3 ug/mL; method in brief: as §1
[8] = Immunosuppressive activity against human peripheral mononuclear cells assessed as inhibition of LPS-stimulated IFN-gamma production at 0.3 ug/mL; method in brief: as §1
[9] = Immunosuppressive activity against human peripheral mononuclear cells assessed as inhibition of LPS-stimulated IL4 production at 0.3 ug/mL; method in brief: as §1

| SMILES | Activity [1] | Activity [2] | Activity [3] | further results |
| --- | --- | --- | --- | --- |
| C/C(=C\Cc1cc(C(=O)O)ccc1O)CCC(O)[C@]1(C)CC[C@H](C(C)(C)O)O1 (stereo not given in full) | inactive | inactive | inactive | – |
| CC(C)=CCCC(C)(O)C(O)CC/C(C)=C/Cc1cc(C(=O)O)ccc1O (stereo not given) | inactive | inactive | inactive | – |
| C/C(=C\Cc1cc(C(=O)O)ccc1O)CC/C=C(\C)CCC(O)C(C)(C)O (racemic) | inactive | inactive | inactive | – |
| CC(C)=CCC/C(C)=C/CC[C@@]1(C)Oc2ccc(C(=O)O)cc2C[C@H]1O (racemic) [KUHISTANOL D] | – | – | – | inhibition at 3 µg/mL [4]: 77.3%; inhibition at 3 µg/mL [5]: 70.3%; inhibition at 3 µg/mL [6]: 61.8% |
| C[C@]12C=CC(=O)C=C1CC[C@@H]1[C@@H]2[C@@H](O)C[C@@]2(C)[C@H]1CC[C@]2(O)C(=O)CO [PREDNISOLONE] | – | – | – | inhibition at 0.3 µg/mL [7]: 65.6%; inhibition at 0.3 µg/mL [8]: 60.2%; inhibition at 0.3 µg/mL [9]: 55.3% |
